This is a sample that favours compounds with a hit; in the whole collection about 2.9% have one here.
SENP8 block-1: inhibitors of human SENP8 protease. Q96LD8. recombinant SENP8, Nedd8 substrate fluorescence. inhibition, % at 20 µM. 360,000 compounds, 0.64% hits; in the data active = inhibition mostly above about 40%, no sharp cut-off; inactive = mostly below about 27%
Target sequence (Q96LD8 whole entry, looked up): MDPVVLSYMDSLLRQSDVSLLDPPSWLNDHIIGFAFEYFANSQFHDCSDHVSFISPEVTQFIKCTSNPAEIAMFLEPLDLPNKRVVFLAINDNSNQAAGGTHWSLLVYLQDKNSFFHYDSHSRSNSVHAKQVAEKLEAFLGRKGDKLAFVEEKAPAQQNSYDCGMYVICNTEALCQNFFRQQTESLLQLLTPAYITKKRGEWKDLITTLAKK
SENP6 inh: SENP6 protease inhibition | Recombinant SENP6 catalytic domain, aminoluciferin luminescence | inhibition, % at 10 µM | 330,000 compounds, 1.8% hits;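 active = inhibition above about 50% at the single tested dose, limit read from the data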
SENP7 inh: SENP7 protease inhibition; inhibition, % at 5 µM; 330,000 compounds, 1.5% hits; recombinant SENP7, Z-RLRGG-aminoluciferin luminescence, 40 min; Q9BQF6;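 active = inhibition above about 50% at the single test dose, limit read from the data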
SENP8 block-2: blocks the human protease SENP8. Q96LD8. purified SENP8, Z-RLRGG-aminoluciferin cleavage, luminescence. inhibition, % at 10 µM. 330,000 compounds, 1.2% hits. AID 2540; in the data active = inhibition above about 50%
SENP1 FRET inh: SENP1 (human) catalytic domain inhibition. Q9P0U3. recombinant SENP1 catalytic domain, CyPet-SUMO1-YPet FRET cleavage. inhibition, % at 10 µM. 360,000 compounds, 0.21% hits;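 active = inhibition at least 30% at 10 µM, raw YFP signal under a set limit, fluorescence ratio 0.5 to 1.5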
Target sequence (Q9P0U3 419-644 limits assumed): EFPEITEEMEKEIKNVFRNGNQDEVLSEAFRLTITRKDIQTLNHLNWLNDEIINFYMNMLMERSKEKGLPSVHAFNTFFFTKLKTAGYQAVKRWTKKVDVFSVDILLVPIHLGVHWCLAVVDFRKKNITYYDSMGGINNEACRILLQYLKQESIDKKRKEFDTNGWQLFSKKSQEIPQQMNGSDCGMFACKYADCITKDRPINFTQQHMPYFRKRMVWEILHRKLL
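Assay system – human recombinant His6-tagged SENP1 catalytic domain enzyme · Input – SENP1 enzyme, 20 pM final · Buffer or medium – Tris pH 8 buffer plus EDTA, NaCl, BME, BSA, NP40, catalase · Schedule – 50 min reaction at room temperature · Technique – FRET read of cyan and yellow fluorescence · Control set – no-enzyme wells low, DMSO-plus-enzyme wells high control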
HSP90 refold inh: blocks HSP90-mediated luciferase refolding in reticulocyte lysate. Rabbit reticulocyte lysate, luciferase refolding luminescence, 3 h. inhibition, % at 5.6 µM. 290,000 compounds, 0.91% hits. AID 1789;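 active = inhibition above the screen-wide mean plus 3 SD, computed separately per campaign, cut at about 16% in these data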;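 note: inhibitors lower the luminescence because luciferase stays unfolded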
HSP90 inh confirm: confirmation of HSP90 inhibitors. 2,300 compounds, 64% hits. inhibition, % at 5.9 µM. shares compounds with HSP90 refold inh. rabbit reticulocyte lysate, luciferase refolding luminescence, 3 h; in the data active = inhibition above about 18%
luciferase ctr: firefly luciferase inhibition, HSP90 counter-screen. shares compounds with HSP90 refold inh. purified native firefly luciferase, luminescence. inhibition, % at 5.9 µM. 2,300 compounds, 48% hits. AID 1847;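 active = inhibition above the mean inhibition of all tested sample wells plus 3 SD, cut at about 10% in these data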
A number is an active result; 0 = inactive; - = no result shown; ! = not active in a repeat.

SMILES | SENP8 block-1 | SENP6 inh | SENP7 inh | SENP8 block-2 | SENP1 FRET inh | HSP90 refold inh | HSP90 inh confirm | luciferase ctr
COC(=O)[C@@H](c1ccccc1)N(C)S(=O)(=O)c1cccc(S(=O)(=O)N(C)[C@@H](C(=O)OC)c2ccccc2)c1 | 0 | 0 | 0 | 0 | 0 | 22 | 0 | 0
CCc1cccc(NC(=O)C2CCCN2S(=O)(=O)c2ccc3c(c2)CC(C)N3C(C)=O)c1 (centres undefined) | 0 | 0 | 0 | 0 | 0 | 0 | - | -
CCCCN(C)S(=O)(=O)c1c(C)[nH]c(=O)[nH]c1=O | 0 | 0 | 0 | 0 | 0 | 25 | 0 | 0
Cc1[nH]c2ccccc2c1C(=O)C(=O)Nc1ccc2c(c1)OCCO2 | 0 | 0 | 0 | 0 | 0 | 0 | - | -
COc1cc(C=C2C(=O)c3ccccc3C2=O)cc(OC)c1OC | 0 | 0 | 0 | 0 | 0 | 21 | 0 | 0
COC(=O)c1ccc(NC(=O)c2sc3nc(-c4ccccc4)cn3c2C)cc1 | 0 | 0 | 0 | 0 | 0 | 21 | 18 | 0
CCNC(=S)N/N=C/c1ccccc1[N+](=O)[O-] | 0 | 0 | 0 | 0 | 0 | 20 | 0 | 0
CCCS(=O)(=O)NC(=O)C1(C)CCCN(C(=O)c2cc(C)n(C(C)(C)C)n2)C1 (centres undefined) | 0 | - | - | - | 0 | - | - | -
CCC(CO)Oc1cc(NCc2ccc(C)cc2)c2ncn(C(C)C)c2c1 (centres undefined) | 0 | 0 | 0 | 0 | 0 | - | - | -
CCCCCCC(C)n1[nH]c(=O)cc1N (centres undefined) | 0 | 0 | 0 | 0 | 0 | 0 | - | -
Cc1ccc(Cc2c(-c3ccc(F)cc3)nc3ccc(Cl)cn23)cc1 | 0 | - | - | - | 0 | - | - | -
CCN(CC)c1ccc(SS(=O)(=O)O)cc1 | 0 | 0 | 0 | 0 | 0 | 25! | 69 | 0
Cc1ccc(C(C)C)c(OCC(=O)Nc2ccc(N3CCOCC3)cc2N2CCOCC2)c1 | 0 | 0 | 0 | 0 | 0 | - | - | -
COc1cccc(Oc2ncnc(N)c2[N+](=O)[O-])c1 | 0 | 0 | 0 | 0 | 0 | 0 | - | -
O=C(O)CSc1nnc(-c2cccc(S(=O)(=O)N3CCOCC3)c2)n1-c1ccc(F)cc1 | 0 | 0 | 0 | 0 | 0 | - | - | -
CCN(CC)C(=O)c1cccc(-c2csc(C(O)c3ccc(F)c(OC)c3)n2)c1 (centres undefined) | 0 | - | - | - | 0 | - | - | -
O=CN(/C=C1\Sc2ccccc2C1=O)Cc1ccccc1 | 0 | 0 | 0 | 0 | 0 | 34 | 0 | 0
COC(=O)CCCn1cc(CN2CC(N3CCN(CCN(C)C)CC3)CS2(=O)=O)nn1 (centres undefined) | 0 | - | - | - | 0 | - | - | -
Cc1cc(C(=O)CN2C(=O)c3ccccc3S2(=O)=O)c(C)n1CC1CCCO1 (centres undefined) | 0 | 0 | 0 | 0 | 0 | 24 | 28 | 0
CCCn1cc(SCC(=O)NCc2ccco2)c2ccccc21 | 0 | 0 | 0 | 0 | 0 | 0 | - | -
CCCCCNC(=O)C(C1CC1)n1c(=O)c(-c2ccccc2)nc2ccccc21 (centres undefined) | 0 | - | - | - | 0 | - | - | -
Cc1nnc(SCC(=O)NCCC2=CCCCC2)[nH]c1=O | 0 | 0 | 0 | 0 | 0 | - | - | -
CC1CCN(S(=O)(=O)c2ccc3c(c2)N(CC(=O)NCCN2C(C)CCCC2C)C(=O)CS3)CC1 (centres undefined) | 0 | 0 | 0 | 0 | 0 | 21 | 0 | 0
CC(C)(C)c1ccc(C(=O)NCCc2ccccc2)cc1 | 0 | 0 | 0 | 0 | 0 | 21.4 | 53.1 | 42.9
Cc1nc(NC(=S)NC(=O)c2ccccc2)sc1C | 0 | 0 | 0 | 0 | 0 | 0 | - | -
SMILES | SENP8 block-1 | SENP6 inh | SENP7 inh | SENP8 block-2 | SENP1 FRET inh | HSP90 refold inh | HSP90 inh confirm | luciferase ctr
Cc1cccc(NC(=S)NC(=O)/C=C/c2ccco2)n1 | 0 | 0 | 0 | 0 | 0 | 18 | 0 | 0
O=C(O)c1ccccc1C(=O)Nc1c(-c2ccccc2)nc2ccccn12 | 0 | 0 | 0 | 0 | 0 | 0 | - | -
Cc1ccc(S(=O)(=O)N2CCCCC2)cc1NC(=O)c1ccncc1 | 0 | 0 | 0 | 0 | 0 | - | - | -
Cc1cc(/C=N/Nc2nc(N)ncc2[N+](=O)[O-])c(C)n1-c1cccc(C(F)(F)F)c1 | - | 0 | 0 | 0 | - | 34 | 29 | 16
CC(C)Nc1ncnc2[nH]ncc12 | 0 | - | - | - | 0 | - | - | -
COc1cc(SC)ccc1C(=O)Nc1ccccn1 | 0 | 0 | 0 | 0 | 0 | 18.4 | 46.8 | 38.3
O=C(NCCc1ccc2c(c1)OCO2)Oc1ccccc1 | 0 | - | - | - | 0 | - | - | -
OC[C@@H]1CN(Cc2cccc(C(F)(F)F)c2)C[C@H](n2cnc3c(NCc4ccco4)ncnc32)O1 | 0 | - | - | - | 0 | - | - | -
Nc1cc(=O)[nH]c(SCC(=O)NNC(=O)Cc2ccccc2)n1 | 0 | 0 | 0 | 0 | 0 | 23 | 0 | 0
COc1ccc(Cn2c(O)c(C=Nc3ccccc3C(=O)O)c3ccccc3c2=O)cc1 | 0 | 0 | 0 | 0 | 0 | 0 | - | -
CC(C)(C)n1ncc2c(=O)n(CC(=O)OCc3ccccc3)cnc21 | 0 | 0 | 0 | 0 | 0 | 84 | 91 | 89
N/C(=N\NC(=O)Nc1ccc(Cl)cc1)c1ccccn1 | 0 | 0 | 0 | 0 | 0 | 24 | 0 | 0
Cn1c2ccccc2c(=O)c2ccc(C#CC3(O)CCCCC3)cc21 | 0 | 0 | 0 | 0 | 0 | 59 | 66 | 65
C/C(=N\Nc1ccc(Cl)c(C(=O)O)c1)c1cccc([N+](=O)[O-])c1 | 0 | 0 | 0 | 0 | 0 | 18 | 0 | 0
CN(C)c1ccc(/C=C/C(=O)c2ccc(O)cc2)cc1 | 0 | - | - | - | 0 | - | - | -
Cc1ccc(NC(=O)C2COc3ccccc3O2)cc1 (centres undefined) | 0 | 0 | 0 | 0 | 0 | 0 | - | -
c1cncc(Nc2nc(-c3cccnc3)cs2)c1 | 0 | 0 | 0 | 0 | 0 | 0 | - | -
O=C(CSc1nnc(-c2ccco2)c(-c2ccco2)n1)c1ccccc1 | 0 | 0 | 0 | 0 | 0 | 0 | - | -
Cc1cnc(C(=O)Nc2ccc3c(c2)CCC3)cn1 | 0 | 0 | 0 | 0 | 0 | 17 | 27 | 18
Cc1ccc2c(c1)-n1c(nc3ccccc3c1=O)C(CC(C)C)NC2=O (centres undefined) | - | 0 | 0 | 0 | - | - | - | -
CCC(=O)Nc1cc(C)c(NC(=O)c2ccco2)cn1 | 0 | 0 | 0 | 0 | 0 | 0 | - | -
Cc1[nH]c(=O)sc1C(=O)NCc1ccc([N+](=O)[O-])cc1 | 0 | - | - | - | 0 | - | - | -
Nc1cccc2c1C(=O)N(C(=O)/C=C/c1ccc(F)cc1)C2=O | 0 | 0 | 0 | 0 | 0 | 28 | 0 | 0
Cc1ccc2oc(=O)c(/C=C(\O)c3sc(C)nc3C)nc2c1 | 0 | 0 | 0 | 0 | 0 | 0 | - | -
C/C(=N\Nc1ccc(C(=O)O)cc1)c1ccc(Cl)s1 | 0 | 0 | 0 | 0 | 0 | 22 | 29 | 22
